Screens deposited in PubChem by several laboratories.
Shown are actives, neighbours in structure and some others; about 1.8% of the full set was active somewhere.
Fh CTSL1 inh = Fasciola hepatica cathepsin L1 inhibitors, primary screen, counter-screen for PFM18AAP inhibitor project, biochemical, QFRET, fluorogenic peptide substrate; recombinant F. hepatica cathepsin L1, Z-Leu-Arg-MCA fluorescence; inhibition, % at 5.96 µM; 300,000 compounds, 0.49% hits; AID 1906, 2009;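 active = inhibition above the mean of all tested compounds plus 3 SD, set per screening campaign, cut at about 17% in these data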;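 also: 0% = plate median of test compound wells and 100% = 1 µM Z-Phe-Ala-diazomethylketone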
GSTO1 inh = inhibitors of recombinant GSTO1, primary screen, counter-screen for RBBP9 inhibitor project, biochemical, fluorescence polarization. inhibition, % at 5.96 µM. Glutathione S-transferase omega-1 (Homo sapiens), P78417. activity-based probe fluorescence polarization. AID 1974, 2009. 300,000 compounds, 1.1% hits;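 active = inhibition above the campaign mean inhibition plus 3 SD, cut at about 35% in these data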;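 also: 0% = GSTO1-1 with DMSO and 100% = wells lacking GSTO1-1 enzyme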
TDP2 inh = human TDP2 enzyme inhibitors, primary screen, biochemical, epi absorbance, recombinant enzyme; T5PNP hydrolysis, p-nitrophenol absorbance 415 nm; inhibition, % at 12.8 µM; 370,000 compounds, 0.34% hits; Tyrosyl-DNA phosphodiesterase 2 (Homo sapiens), O95551;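 active = inhibition above the mean of all tested compounds plus 3 SD, set per campaign, cut at about 25% in these data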;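 also: 0% = DMSO with enzyme and 100% = buffer with substrate but no TDP2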
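Assay system: recombinant human TDP2 / Reagent: T5PNP substrate at 5 mM, a TopII-DNA adduct mimic / Measured by: epi absorbance from released p-nitrophenol / Evaluation: % inhibition relative to enzyme-containing and enzyme-free wells / Control set: enzyme-free and DMSO wells / Replicates: each compound tested once, singlicate / Schedule: enzyme reaction with compound for 2 h at 37 °C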
Apaf-1 inh = inhibitors of human Apaf-1 apoptosome, primary screen, biochemical, DEVD-Rh110 fluorescence, uHTS. Apoptotic protease-activating factor 1 (Homo sapiens), O14727. reconstituted apoptosome caspase-3 activity. inhibition, % at 20 µM. 330,000 compounds, 0.71% hits; active = inhibition of at least 40% at 20 µM;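 also: plate controls were DMSO wells for no effect and DEVD-CHO caspase inhibitor wells for full effect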
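Assay system – apoptosome proteins · Medium – Hepes buffer, pH 7.5 · Also added – cytochrome c with DEVD-Rh110 · Timing – 30 min compound preincubation, 50 min activation, room temperature · Detection – Rh110 fluorescence, excitation 480 nm, emission 540 nm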
PAD4 inh = human PAD4 inhibitors, primary screen, biochemical, fluorescence polarization, 1536-well format | Protein-arginine deiminase type-4 (Homo sapiens), Q9UM07 | recombinant PAD4, RCA probe fluorescence polarization | AID 485272, 2010 | 330,000 compounds, 0.41% hits | inhibition, % at 6.36 µM;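 active = percent inhibition above a cutoff equal to the mean of all tested compounds plus 3 SD, cut at about 15% in these data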;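 also: 0% = PAD4 with RCA probe and DMSO and 100% = probe without PAD4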
Target sequence (Q9UM07 whole entry, looked up): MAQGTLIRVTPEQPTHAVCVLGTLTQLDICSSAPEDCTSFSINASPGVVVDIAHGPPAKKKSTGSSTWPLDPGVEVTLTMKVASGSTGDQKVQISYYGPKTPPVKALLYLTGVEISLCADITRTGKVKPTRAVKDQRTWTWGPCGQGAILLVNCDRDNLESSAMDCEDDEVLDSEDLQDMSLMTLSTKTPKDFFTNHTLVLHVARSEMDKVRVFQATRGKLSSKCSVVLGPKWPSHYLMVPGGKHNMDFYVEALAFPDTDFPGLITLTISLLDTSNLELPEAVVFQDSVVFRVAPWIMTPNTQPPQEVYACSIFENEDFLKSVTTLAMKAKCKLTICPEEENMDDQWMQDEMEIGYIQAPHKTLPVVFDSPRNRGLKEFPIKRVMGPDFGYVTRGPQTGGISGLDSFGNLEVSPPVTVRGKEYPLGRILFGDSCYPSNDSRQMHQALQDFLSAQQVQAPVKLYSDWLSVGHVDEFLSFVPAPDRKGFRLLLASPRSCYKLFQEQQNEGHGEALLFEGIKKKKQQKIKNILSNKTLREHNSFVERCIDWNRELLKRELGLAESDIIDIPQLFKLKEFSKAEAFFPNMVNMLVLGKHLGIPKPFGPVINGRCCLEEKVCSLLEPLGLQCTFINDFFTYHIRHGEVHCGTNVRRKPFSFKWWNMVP
GSTO1 inh conf = GSTO1 inhibitor hit confirmation, counter-screen for RBBP9 inhibitor project, biochemical, fluorescence polarization, triplicate; shares compounds with GSTO1 inh; recombinant GSTO1, probe fluorescence polarization; inhibition, % at 5.96 µM; 2,400 compounds, 54% hits; AID 2176, 2009;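 active = inhibition above the primary screen's cutoff, its mean inhibition plus 3 SD, cut at about 35% in these data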;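 also: loss of polarization as inhibitors block binding of rhodamine sulfonate ester activity probe; 0% = GSTO1 with DMSO and 100% = wells lacking GSTO1 enzyme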
PAD4 confirm = human PAD4 inhibitors, confirmation, biochemical, fluorescence polarization; AID 488796, 2010; shares compounds with PAD4 inh; 1,200 compounds, 28% hits; recombinant PAD4, RCA probe fluorescence polarization; inhibition, % at 6.36 µM;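 active = mean inhibition across replicates above the hit cutoff set by the earlier primary screen, cut at about 15% in these data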;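 also: inhibitors block active-site labeling by the probe so polarization falls; 0% = PAD4 with probe and DMSO and 100% = probe without PAD4 enzyme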
Apaf-1 inh conf = Apaf-1 inhibitors, single-dose retest, confirmation, biochemical, fluorescence, DEVD-Rh110, 20 µM. shares compounds with Apaf-1 inh. reconstituted apoptosome, caspase-3 DEVD-Rh110 fluorescence. inhibition, % at 20 µM. 1,800 compounds, 25% hits;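 active = mean inhibition of at least 40% at 20 µM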;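 also: plate controls were DMSO wells for no effect and DEVD-CHO caspase inhibitor control wells for full effect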
Rh110 quench = Rh110 fluorescence interference by putative Apaf-1 inhibitors, confirmation, artefact control for Apaf-1 inhibitor project, biochemical, 20 µM | 1,800 tested, under 10 active | quenched caspase reaction | AID 504615, 2011 | activation (fluorescence interference), % at 20 µM | shares compounds with Apaf-1 inh;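 active = signal rise of 40% or more at 20 µM, treated as a fluorescence artifact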
Apaf1 inh interf = fluorescence interference of Apaf-1 inhibitor hits, dose response, artefact control for Apaf-1 inhibitor project; fluorescence interference counterscreen, Apaf-1 assay format; 460 tested, under 10 active; AID 588538, 2011; IC50, µM; shares compounds with Apaf-1 inh; call rule not given here
TDP2 confirm = human TDP2 enzyme inhibitors, retest, confirmation, biochemical, epi absorbance, recombinant enzyme; shares compounds with TDP2 inh; absorbance read-out; inhibition, % at 12.8 µM; 1,100 compounds, 22% hits; AID 743263, 2014; in the data active = inhibition above about 25%;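 also: 0% = vehicle with enzyme and 100% = no enzyme buffer only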
Numbers without * were called inactive; . = not tested or not shown.

SMILES | Fh CTSL1 inh | GSTO1 inh | TDP2 inh | Apaf-1 inh | PAD4 inh | GSTO1 inh conf | PAD4 confirm | Apaf-1 inh conf | Rh110 quench | TDP2 confirm | others
CC(C)[C@H](NC(=O)c1ccc(Cl)c(Cl)c1)C(=O)N1CCC[C@H]1C(=O)NCCc1ccccc1Cl | . | . | -1 | . | . | . | . | . | . | .
O=C(N=Nc1c(O)[nH]c2ccc([N+](=O)[O-])cc12)c1ccccc1[N+](=O)[O-] | 7 | 43* | 35* | 5 | -17 | 46* | . | . | . | 23
O=S(=O)(Nc1cc2nc3ccccc3nc2n1Cc1ccccc1)c1ccc(Cl)cc1 | -3 | 73* | 107* | . | 72* | 92* | . | . | . | 93*
CCC(NC(=O)Nc1ccc(O)cc1)(C(F)(F)F)C(F)(F)F | -1 | 57* | 27* | 0 | 46* | 4 | 13 | . | . | 5
CCC(=O)N(CC)C1=C(O)c2ccccc2C(=O)C1=O | 2 | 38* | 29* | 55* | 3 | 32 | . | 14 | -2 | 19
CCC(=O)Nc1ccc2c(c1)C(=O)N(C)[C@@H]1CC[C@@H](CC(=O)NCc3ccc(OC)cc3)O[C@H]1CO2 | . | . | -7 | . | . | . | . | . | . | .
CCCS(=O)(=O)c1c(S(=O)(=O)CCC)c2c(C)cccn2c1C(N)=O | 0 | 0 | -1 | -3 | -2 | . | . | . | . | .
CCO[C@@H]1OC(C(=O)N2CCN(Cc3ccc4c(c3)OCO4)CC2)=C[C@H](c2ccc(Br)cc2)[C@H]1CCCO | 4 | 6 | -17 | 35 | 1 | . | . | . | . | .
O=C(Cc1ccccc1)NC1(O)C(=O)c2ccccc2C1=O | 34* | 72* | 64* | 85* | 9 | 75* | . | 69* | 7 | 62* | Apaf1 inh interf=>100
O=C1C(N2CCOCC2)=C(n2nnc3ccccc32)C(=O)c2ccccc21 | 81* | 77* | 50* | 94* | 23* | 84* | 15* | 97* | 10 | 64* | Apaf1 inh interf=>100
COC(=O)C1=C(C)N(Cc2ccccc2C(F)(F)F)C(=NCC2CC2)NC1c1cccc(F)c1 (stereo not given) | . | . | -2 | . | . | . | . | . | . | .
COC(=O)C(C[N+](=O)[O-])C1=C(O)CC(C)(C)CC1=O (stereo not given) | . | . | -6 | . | . | . | . | . | . | .
Cc1ccc(C)c(-n2c3nc(=O)n(C)c(=O)c-3cc3ccccc32)c1 | -2 | 6 | -7 | -5 | 6 | . | . | . | . | .
Cc1ccccc1NC1=C/C(=N\S(=O)(=O)c2cccs2)c2ccccc2C1=O | 94* | 92* | 62* | 97* | 70* | 88* | 53* | 99* | -7 | 75* | Apaf1 inh interf=>100
Cc1ccc(S(=O)(=O)NC(CCCNC(=O)OCc2ccccc2)C(=O)O)cc1 (stereo not given) | . | . | 0 | . | . | . | . | . | . | .
C/C(=N/NC(=O)c1ccncc1)c1cc2ccc(O)cc2oc1=O | 0 | 1 | -17 | 8 | -6 | . | . | . | . | .
Cc1ccc(NC2=C(N3CCCCC3)C(=O)c3ccccc3C2=O)cc1 | 34* | 65* | 56* | 81* | -3 | 46* | . | 95* | 3 | 61* | Apaf1 inh interf=>100
CCC(NC(=O)NCc1ccccc1)(C(F)(F)F)C(F)(F)F | -1 | -2 | -4 | 7 | 4 | . | . | . | . | .
